Test results published in publication PMC7856085 (Archives of biochemistry and biophysics, 2020).

Legend:
[1] = target: GSALDH activity of SmPutA (Sinorhizobium meliloti, UniProt F7X6I3); assay: GSALDH activity measurements; assay type: biochemical; settings: for Ki / α: P5C variable substrate
mammalian GSALDH = settings: competitive with P5C; cited from earlier work
SmPutA = assay: Fluorescence-based thermal shift assay; assay type: binding, Sinorhizobium meliloti; settings: compound at 62.5 mM; ligand-free SmPutA T1/2 40.2 °C
[2] = system: GSALDH active site of SmPutA; assay: Co-crystallization / electron density in the GSALDH active site; parameters: species or system Sinorhizobium meliloti; settings: co-crystallization at 50 mM
In short: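 Recombinant SmPutA (expressed in E. coli) at 6 mg/mL in 50 mM Tris pH 8.0, 50 mM NaCl, 5% glycerol, 0.5 mM TCEP. Sitting-drop co-crystallization at 13 °C against 19% PEG-3350, 0.2 M ammonium sulfate, 0.1 M MgCl2, 0.1 M HEPES pH 8.0, 0.1 M sodium formate. Ligand at 50 mM, with or without 10 mM NAD+. Cryoprotected with added 15% PEG-200. Ligand density checked with polder omit maps.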

[3] = Competitive model, NAD+ fixed at 0.2 mM
[4] = Uncompetitive model, NAD+ fixed at 0.2 mM
[5] = Mixed model, NAD+ fixed at 0.2 mM

Structure (SMILES) | Ki [1, 3] | ΔT1/2 (increase of midpoint of stability curve) (SmPutA) | Ki [1, 5] | α [1, 5] | also measured
O=C(O)[C@@H]1CCCN1 [L-Pro, L-proline] | 11 mM |  |  |  | Ki [1, 4]: 19 mM; Ki (mammalian GSALDH): 3 mM
O=C(O)[C@@H]1C[C@H](O)CN1 [CHLP, cis-4-hydroxy-L-proline] |  | 2.1 °C |  |  | Inhibition of the GSALDH activity of SmPutA ([1]; fit to competitive model, L-P5C variable substrate, NAD+ fixed): does not inhibit; Binding to GSALDH site (electron density) [2]: does not bind GSALDH
O=C(O)[C@H]1C[C@@H](O)CN1 [CHDP, cis-4-hydroxy-D-proline] | 8 mM | 4.0 °C | 25 mM | 0.9 ± 0.5 | 
O=C(O)[C@H]1C[C@H](O)CN1 [THDP, trans-4-hydroxy-D-proline] | 4.5 ± 0.5 mM | 5.6 °C | 10 mM | 1.6 ± 0.4 | 
O=C(O)[C@H]1CCCN1 [D-Pro, D-proline] | 1.5 ± 0.5 mM |  |  |  | Ki [1, 4]: 4.5 ± 0.2 mM
O=C(O)[C@@H]1C[C@@H](O)CN1 [THLP, trans-4-hydroxy-L-proline] | 7 mM | 2.9 °C | 27 mM | 0.6 ± 0.1 | 
O=C(O)C1CCC=N1 [L-P5C, Δ^1-pyrroline-5-carboxylate] |  |  |  |  | Km ([1]; substrate of GSALDH activity of SmPutA, NAD+ fixed at 0.2 mM): 300 ± 100 µM
